Assay results gathered from unrelated publications.
Each line is one published result; the experiments were not run side by side.
Effect on: cell growth or viability

SMILES | cell line | assay | conditions | IC50 [nM]
COc1cc2c3c(n(CCCn4ccnc4)c(=O)c2cc1OC)-c1nc2c(cc1C3=O)OCO2 | TC-32 | MTS | 72 h | 127
CCOc1nc(-c2cccc(O)c2)cc(-c2cc3cc(Cl)ccc3nc2N2CCOCC2)c1C#N | Caco-2 | MTT | 72 h | 117
COc1nc(NCc2cn(-c3ccc(NC(=O)c4ccc(Cl)cc4)cc3)nn2)nc(OC)n1 | Caco-2 | MTT | 72 h | 620
CCOc1nc(-c2cccc(O)c2)cc(-c2cc3ccccc3nc2N2CCOCC2)c1C#N | Caco-2 | MTT | 72 h | 141
COc1nc(NCc2cn(-c3ccc(C(=O)Nc4ccc(F)cc4)cc3)nn2)nc(OC)n1 | Caco-2 | MTT | 72 h | 1030
C=C(F)C(=O)N1CCN(c2nc(OC[C@@H]3CCCN3C)nc3c2CCN(c2cccc4cccc(Cl)c24)C3)C[C@@H]1CC#N | HCC44 | ATP luminescence | 3D culture | 3.82
CCCOc1nc(-c2cccc(O)c2)cc(-c2cc3cc(OC)ccc3nc2N2CCOCC2)c1C#N | Caco-2 | MTT | 72 h | 42.2
COc1nc(NCc2cn(-c3ccc(C(N)=O)cc3)nn2)nc(OC)n1 | Caco-2 | MTT | 72 h | 970
CC1(C)CCC(CN2CCN(c3ccc(C(=O)NS(=O)(=O)c4ccc(NCC5CCOCC5)c([N+](=O)[O-])c4)c(Oc4cnc5[nH]ccc5c4)c3)CC2)=C(c2ccc(Cl)cc2)C1 | SU-DHL-4 | ATP luminescence | 48 h | 25
C/C(=N\NC(=O)c1cccc(S(=O)(=O)N2CCN(C)CC2)c1)c1cc(Cl)ccc1O | TC-32 | resazurin | – | 3300
C=CC(=O)N1CCN(c2nc(=O)n(-c3c(C)ccnc3C(C)C)c3nc(-c4c(O)cccc4F)c(F)cc23)[C@@H](C)C1 | HCC44 | ATP luminescence | – | > 10000
COc1nc(NCc2cn(-c3ccc(C(=O)Nc4ccc(C(F)(F)F)cc4)cc3)nn2)nc(OC)n1 | Caco-2 | MTT | 72 h | 171
COc1cc2c3c(n(CCCN4CCOCC4)c(=O)c2cc1OC)-c1nc2c(cc1C3=O)OCO2 | TC-32 | MTS | 72 h | 569
COc1cccc2c1C(=O)c1c(O)c3c(c(O)c1C2=O)C[C@@](O)(C(=O)CO)C[C@@H]3O[C@H]1C[C@H](N)[C@H](O)[C@H](C)O1 | NCI-H1650 | MTT | 72 h | 120
COc1cccc2c1C(=O)c1c(O)c3c(c(O)c1C2=O)C[C@@](O)(C(=O)CO)C[C@@H]3O[C@H]1C[C@H](N)[C@H](O)[C@H](C)O1 | Caco-2 | MTT | 72 h | 1010
COc1cc2c3c(n(CCCNC(C)C)c(=O)c2cc1OC)-c1nc2c(cc1C3=O)OCO2 | TC-32 | MTS | 72 h | 55
